ChEMBL document CHEMBL1125010, “Relaxant activity of 4-amido-3,4-dihydro-2H-1-benzopyran-3-ols and 4-amido-2H-1-benzopyrans on guinea pig isolated trachealis” (J Med Chem, 1990)
One block for each compound: values may come before it.

Legend:
[1] = species on record: Cavia porcellus; assay: Inhibition of spontaneous tone in Guinea pig tracheal spiral strips.; type: functional, Trachea
How it was run: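 Guinea pig isolated trachealis, spontaneous tone. Relaxation is compared with the response to isoprenaline. IC50 is the concentration giving 50% of the isoprenaline response, read from the dose-response curve. Reported as the geometric mean, generally of four or more determinations.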

[2] = species on record: Cavia porcellus; assay: Intrinsic activity measured on Guinea pig tracheal spiral strips.; type: functional, Trachea
How it was run: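 Guinea pig isolated trachealis relaxation. Intrinsic activity is the compound's maximum relaxant response divided by the maximum produced by isoprenaline. Reported as an arithmetic mean.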

Structure (SMILES): CC1(C)Oc2cccc(C(F)(F)F)c2[C@@H](N2CCCCC2=O)[C@@H]1O
IC50 ([1]; Cavia porcellus, Trachea): > 20000 nM
Intrinsic activity [2]: 0.13

Structure (SMILES): CC1(C)Oc2ccncc2[C@@H](N2CCCC2=O)[C@@H]1O
IC50 ([1]; Cavia porcellus, Trachea): 8600 nM
Intrinsic activity [2]: 0.68

Structure (SMILES): CC1(C)Oc2cc(C(F)(F)F)ccc2[C@@H](N2CCCCC2=O)[C@@H]1O (stereo in doubt; (-)24)
IC50 [1]: 12600 nM
Intrinsic activity [2]: 0.69

Structure (SMILES): CC1(C)C=C(N2CCCCC2=O)c2c(cccc2C(F)(F)F)O1
IC50 ([1]; Cavia porcellus, Trachea): > 20000 nM
Intrinsic activity [2]: 0.11

Structure (SMILES): Cc1ccc2c(c1)[C@@H](N1CCCC1=O)[C@H](O)C(C)(C)O2
IC50 ([1]; Cavia porcellus, Trachea): 13500 nM
Intrinsic activity [2]: 0.62

Structure (SMILES): CC1(C)C=C(N2CCCC2=O)c2ccc(C(F)(F)F)cc2O1
IC50 ([1]; Cavia porcellus, Trachea): 5100 nM
Intrinsic activity [2]: 0.97

Structure (SMILES): CC1(C)C=C(N2CCC2=O)c2cc(C#N)ccc2O1
IC50 ([1]; Cavia porcellus, Trachea): 7500 nM
Intrinsic activity [2]: 0.91

Structure (SMILES): CC1(C)C=C(N2CCCC2=O)c2cnccc2O1
IC50 ([1]; Cavia porcellus, Trachea): 6700 nM
Intrinsic activity [2]: 0.67

Structure (SMILES): CC1(C)Oc2cc(C(F)(F)F)ccc2[C@@H](N2CCCCC2=O)[C@@H]1O (stereo in doubt; (+)24)
IC50 [1]: 360 nM
Intrinsic activity [2]: 0.89

Structure (SMILES): CC1(C)C=C(N2CCCCC2=O)c2ccc(C#N)cc2O1
IC50 ([1]; Cavia porcellus, Trachea): 3960 nM
Intrinsic activity [2]: 0.86

Structure (SMILES): CC1(C)Oc2cc(C(F)(F)F)ccc2[C@@H](N2CCCCC2=O)[C@@H]1O (racemic)
IC50 [1]: 660 nM

Structure (SMILES): CC1(C)Oc2ccncc2[C@@H](n2ccccc2=O)[C@@H]1O
IC50 ([1]; Cavia porcellus, Trachea): 5100 nM
Intrinsic activity [2]: 0.81

Structure (SMILES): CC1(C)Oc2cc(C#N)ccc2[C@@H](N2CCCCC2=O)[C@@H]1O
IC50 ([1]; Cavia porcellus, Trachea): > 17000 nM
Intrinsic activity [2]: 0.56

Structure (SMILES): Cn1c(=O)c2[nH]cnc2n(C)c1=O.Cn1c(=O)c2[nH]cnc2n(C)c1=O.NCCN [AMINOPHYLLINE]
IC50 ([1]; Cavia porcellus, Trachea): 20100 nM
Intrinsic activity [2]: 0.54

Structure (SMILES): COC(=O)C1=C(C)NC(C)=C(C(=O)OC)C1c1ccccc1[N+](=O)[O-] [NIFEDIPINE]
IC50 ([1]; Cavia porcellus, Trachea): > 20000 nM
Intrinsic activity [2]: 0.49

Structure (SMILES): CC1(C)C=C(n2ccccc2=O)c2c[n+]([O-])ccc2O1
IC50 ([1]; Cavia porcellus, Trachea): > 20000 nM
Intrinsic activity [2]: 0.01

Structure (SMILES): CC1(C)Oc2ccc(C#N)cc2[C@@H](N2CCC2=O)[C@@H]1O
IC50 ([1]; Cavia porcellus, Trachea): > 20000 nM

Further compounds by falling IC50 ([1]; Cavia porcellus, Trachea), results first:

IC50 ([1]; Cavia porcellus, Trachea): 3630 nM
Structure (SMILES): CC(N/C(=N\C#N)Nc1ccncc1)C(C)(C)C (centres undefined) [PINACIDIL ANHYDROUS]
Intrinsic activity [2]: 0.86

IC50 ([1]; Cavia porcellus, Trachea): 2970 nM
Structure (SMILES): CC1(C)C=C(N2CCCCC2=O)c2ccc(C(F)(F)F)cc2O1
Intrinsic activity [2]: 0.97

IC50 ([1]; Cavia porcellus, Trachea): 2680 nM
Structure (SMILES): CCc1ccc2c(c1)[C@@H](N1CCCC1=O)[C@H](O)C(C)(C)O2
Intrinsic activity [2]: 0.92

IC50 ([1]; Cavia porcellus, Trachea): 2250 nM
Structure (SMILES): CCc1ccc2c(c1)OC(C)(C)[C@@H](O)[C@@H]2N1CCCCC1=O
Intrinsic activity [2]: 0.83

IC50 ([1]; Cavia porcellus, Trachea): 2200 nM
Structure (SMILES): CC1(C)C=C(N2CCCCC2=O)c2cnccc2O1
Intrinsic activity [2]: 0.92

IC50 ([1]; Cavia porcellus, Trachea): 2100 nM
Structure (SMILES): CC1(C)C=C(n2ccccc2=O)c2cnccc2O1
Intrinsic activity [2]: 0.93

IC50 ([1]; Cavia porcellus, Trachea): 1570 nM
Structure (SMILES): CC1(C)C=C(N2CCCC2=O)c2cc(C#N)ccc2O1
Intrinsic activity [2]: 0.91

IC50 ([1]; Cavia porcellus, Trachea): 1200 nM
Structure (SMILES): Cc1ccc2c(c1)[C@@H](N1CCCCC1=O)[C@H](O)C(C)(C)O2
Intrinsic activity [2]: 0.92

IC50 ([1]; Cavia porcellus, Trachea): 1100 nM
Structure (SMILES): CC1(C)C=C(N2CCCCC2=O)c2cc(C#N)ccc2O1
Intrinsic activity [2]: 0.9

IC50 ([1]; Cavia porcellus, Trachea): 1100 nM
Structure (SMILES): CC1(C)Oc2ccc(C#N)cc2C(N2CCCC2=O)C1O (centres undefined) [CROMAKALIM]
Intrinsic activity [2]: 0.89

IC50 ([1]; Cavia porcellus, Trachea): 760 nM
Structure (SMILES): CC1(C)Oc2ccc(C#N)cc2[C@@H](n2ccccc2=O)[C@@H]1O [EMAKALIM]
Intrinsic activity [2]: 0.96

IC50 ([1]; Cavia porcellus, Trachea): 730 nM
Structure (SMILES): CC1(C)Oc2cc(C(F)(F)F)ccc2[C@@H](N2CCCC2=O)[C@@H]1O
Intrinsic activity [2]: 0.9

IC50 ([1]; Cavia porcellus, Trachea): 660 nM
Structure (SMILES): CC1(C)Oc2ccncc2[C@@H](N2CCCCC2=O)[C@@H]1O
Intrinsic activity [2]: 0.84

IC50 ([1]; Cavia porcellus, Trachea): 650 nM
Structure (SMILES): CC1(C)C=C(N2CCCCC2=O)c2cc(C(F)(F)F)ccc2O1
Intrinsic activity [2]: 0.89

IC50 ([1]; Cavia porcellus, Trachea): 540 nM
Structure (SMILES): CC1(C)Oc2ccc(C(F)(F)F)cc2[C@@H](n2ccccc2=O)[C@@H]1O
Intrinsic activity [2]: 0.96

IC50 ([1]; Cavia porcellus, Trachea): 410 nM
Structure (SMILES): CC1(C)Oc2ccc(C(F)(F)F)cc2[C@@H](N2CCCC2=O)[C@@H]1O
Intrinsic activity [2]: 0.92

IC50 ([1]; Cavia porcellus, Trachea): 270 nM
Structure (SMILES): CC1(C)Oc2ccc(C#N)cc2[C@@H](N2CCCCC2=O)[C@@H]1O
Intrinsic activity [2]: 0.82

IC50 ([1]; Cavia porcellus, Trachea): 89 nM
Structure (SMILES): CC1(C)C=C(n2ccccc2=O)c2cc(C#N)ccc2O1 [BIMAKALIM]
Intrinsic activity [2]: 0.93

IC50 ([1]; Cavia porcellus, Trachea): 58 nM
Structure (SMILES): CC1(C)Oc2ccc(C(F)(F)F)cc2[C@@H](N2CCCCC2=O)[C@@H]1O
Intrinsic activity [2]: 0.96

IC50 ([1]; Cavia porcellus, Trachea): 56 nM
Structure (SMILES): CC1(C)C=C(n2ccccc2=O)c2cc(C(F)(F)F)ccc2O1
Intrinsic activity [2]: 0.97

IC50 ([1]; Cavia porcellus, Trachea): 18 nM
Structure (SMILES): CC(C)(C)NCC(O)c1ccc(O)c(CO)c1 (centres undefined) [ALBUTEROL]
Intrinsic activity [2]: 0.98
